Laboratory results published in ChEMBL document CHEMBL1914430, “Synthesis of some new 1,3,5-trisubstituted pyrazolines bearing benzene sulfonamide as anticancer and anti-inflammatory agents” (Bioorg Med Chem Lett, 2011).

What was measured:
Assay type in all cases: functional
[1] = test system: M14; assay: Anticancer activity against human M14 cells after 48 hrs; details: M14, 48 h; for CC50: read-out: LC50 (the source's name)
Outline: (§1)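 NCI Drug Evaluation Branch 60-cell-line screen across leukemia, melanoma, lung, colon, CNS, ovarian, renal, prostate and breast panels. The incubation period is 48 h. Parameters are derived from dose–response data: GI50 is the concentration giving 50% decrease in net growth, TGI is total growth inhibition, and LC50 is net 50% loss of initial cells. Values beyond the tested range are reported as greater or less than the maximum or minimum concentration.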

[2] = test system: SK-MEL-28; assay: Anticancer activity against human SK-MEL-28 cells after 48 hrs; details: SK-MEL-28, 48 h; for CC50: read-out: LC50 (the source's name)
Outline: (§2)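 NCI 60-line panel protocol with a 48 h incubation. Per line: GI50 = concentration giving 50% decrease in net cell growth; TGI = total growth inhibition; LC50 = net 50% loss of initial cells. When the level was not reached or was exceeded, the value is given as greater or less than the highest or lowest concentration tested.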

[3] = test system: SK-MEL-2; assay: Anticancer activity against human SK-MEL-2 cells after 48 hrs; details: SK-MEL-2, 48 h; outline: as §2
[4] = test system: HCT-15; assay: Anticancer activity against human HCT15 cells after 48 hrs; details: HCT-15, 48 h; for CC50: read-out: LC50 (the source's name); outline: as §1

SMILES: Cc1cc(O)c(C2=NN(c3ccc(S(N)(=O)=O)cc3)C(/C=C/c3ccccc3)C2)cc1Cl (configuration not stated)
- GI50 [1]: 6.16 µM
- TGI [1]: 19.3 µM
- CC50 [1]: 44.2 µM
- GI50 [2]: 10.9 µM
- TGI [2]: 23.8 µM
- CC50 [2]: 52 µM
- GI50 [3]: 16.8 µM
- LC50 [3]: > 100 µM
- TGI [3]: 58.2 µM
- GI50 [4]: 18.9 µM
- CC50 [4]: > 100 µM

SMILES: Cc1cc(O)c(C2=NN(c3ccc(S(N)(=O)=O)cc3)C(c3ccccc3O)C2)cc1Cl (configuration not stated)
- GI50 [1]: 1.76 µM
- TGI [1]: 3.4 µM
- CC50 [1]: 6.56 µM
- GI50 [2]: 4.05 µM
- TGI [2]: 13.5 µM
- CC50 [2]: 37.8 µM
- GI50 [3]: 11 µM
- LC50 [3]: 67 µM
- TGI [3]: 27.2 µM
- GI50 [4]: 3.64 µM
- TGI [4]: 13.4 µM
- CC50 [4]: 44.7 µM

SMILES: COc1ccc(C2CC(c3cc(Cl)c(C)cc3O)=NN2c2ccc(S(N)(=O)=O)cc2)cc1OC (configuration not stated)
- GI50 [1]: 2.61 µM
- TGI [1]: 7.26 µM
- CC50 [1]: 38.3 µM
- GI50 [2]: 4.29 µM
- TGI [2]: 17.7 µM
- CC50 [2]: 62.7 µM
- GI50 [3]: 5.87 µM
- LC50 [3]: > 100 µM
- TGI [3]: 32.7 µM
- GI50 [4]: 3.32 µM
- TGI [4]: 20.2 µM
- CC50 [4]: > 100 µM

SMILES: Cc1cc(O)c(C2=NN(c3ccc(S(N)(=O)=O)cc3)C(c3ccccc3Cl)C2)cc1Cl (configuration not stated)
- GI50 [1]: 1.85 µM
- TGI [1]: 3.43 µM
- CC50 [1]: 6.39 µM
- GI50 [2]: 3.39 µM
- TGI [2]: 12.3 µM
- CC50 [2]: 52.9 µM
- GI50 [3]: 11.9 µM
- LC50 [3]: 81.1 µM
- TGI [3]: 31 µM
- GI50 [4]: 3.69 µM
- TGI [4]: 16.6 µM
- CC50 [4]: > 100 µM
